Assays:
MDA-MB-231 [1] = test: In vitro cytotoxic activity against human breast MDA-MB-231 cell line ( standard deviation in parenthesis); format: functional, cell-based
Procedure, shortened: (§1)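 MTT assay on human cells grown in DMEM with 10% FBS and penicillin/streptomycin at 37 °C, 5% CO2. About 5000 cells/well; compounds diluted with DMSO are added after 24 h for 48 h. Then 1 mg/mL MTT (final) in serum-free, phenol-red-free RPMI for 4 h. Formazan dissolved in 2-propanol, OD 550 nm (ref 690 nm).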

L1210 = test: In vitro cytotoxic activity against murine leukemia cell line L1210; format: functional, cell-based; settings: Mus musculus
HT-29 [2] = test: In vitro cytotoxic activity against human colon HT-29 cell line ( standard deviation in parenthesis); format: functional, cell-based; procedure, shortened: as §1
HCT-116 [3] = test: In vitro cytotoxic activity against human colon HCT116 cell line ( standard deviation in parenthesis); format: functional, cell-based; procedure, shortened: as §1
A549 [4] = test: In vitro cytotoxic activity against human lung A549 cell line; format: functional, cell-based; procedure, shortened: as §1
MDA-MB-231 [5] = test: In vitro cytotoxic activity against human breast MDA-MB-231 cell line; format: functional, cell-based; procedure, shortened: as §1
HCT-116 [6] = test: In vitro cytotoxic activity against human colon HCT116 cell line; format: functional, cell-based; procedure, shortened: as §1
HT-29 [7] = test: In vitro cytotoxic activity against human colon HT-29 cell line; format: functional, cell-based; procedure, shortened: as §1
HRT-18 cell line [8] = test: In vitro inhibition of HRT-18 (human colon) cell proliferation.; format: functional, cell-based; procedure, shortened: as §1
HRT-18 cell line [9] = test: In vitro cytotoxic activity against human colon HRT-18 cell line; format: functional, cell-based
Procedure, shortened: (§2)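 MTT assay on human tumour cells grown in DMEM with 10% FBS, penicillin and streptomycin at 37 °C, 5% CO2. About 5000 cells/well were seeded, and compounds diluted with DMSO were added after 24 h. After 48 h exposure, 1 mg/mL MTT (final) was added for 4 h. Formazan was dissolved in 2-propanol and read at 550 nm (reference 690 nm).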

Calf thymus DNA = test: In vitro inhibition of calf thymus DNA/ethidium bromide complex formation.; format: nucleic-acid assay
Procedure, shortened: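 Ethidium displacement: compounds added to 5 mM Tris-HCl/0.5 mM EDTA buffer, pH 8, containing calf thymus DNA (1 µg/mL) and ethidium bromide (1 µg/mL). EC50 is the concentration halving DNA/ethidium complex fluorescence. Mean of two experiments.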

A549 [10] = test: In vitro cytotoxic activity against human lung A549 cell line); format: functional, cell-based; procedure, shortened: as §2
HRT-18 cell line [11] = test: In vitro cytotoxic activity against human colon […] cell line ( standard deviation in parenthesis); format: functional, cell-based; procedure, shortened: as §1
A549 [12] = test: In vitro cytotoxic activity against human lung A549 cell line ( standard deviation in parenthesis); format: functional, cell-based; procedure, shortened: as §2

Row | EC50 (Calf thymus DNA) [µM] | Structure (SMILES) | IC50 (MDA-MB-231 [1]) [µM] | IC50 (L1210) [µM] | IC50 (HT-29 [2]) [µM] | IC50 (HCT-116 [3]) [µM] | IC50 (A549 [4]) [µM] | IC50 (MDA-MB-231 [5]) [µM] | IC50 (HCT-116 [6]) [µM] | IC50 (HT-29 [7]) [µM] | IC50 (HRT-18 cell line [8]) [µM] | IC50 (HRT-18 cell line [9]) [µM] | IC50 (A549 [10]) [µM] | IC50 (HRT-18 cell line [11]) [µM] | IC50 (A549 [12]) [µM]
1 |  | COc1ccc2c(c1)-c1nn(CCOS(C)(=O)=O)c3cc4c(c(c13)N2C)C=CC(C)(C)O4 | 12 | 0.4 | 18 | 12 | > 100 |  |  |  |  |  |  |  | 
2 |  | CN1c2ccccc2-c2nn(CCOS(C)(=O)=O)c3cc4c(c1c23)C=CC(C)(C)O4 |  | 2.5 | 20 | 49 |  |  |  |  |  |  |  |  | 
3 |  | CC1(C)C=Cc2c(cc3c4c(nn3CCN3CCCCC3)-c3ccccc3Oc24)O1 |  | 10.1 |  |  | 15 | 20 | 20 | 6.5 | 10 |  |  |  | 
4 | 290 | COc1cccc2c1Oc1c3c(cc4c1c-2nn4CCN1CCCCC1)OC(C)(C)C=C3 |  | 16.5 |  |  | 31 | 37 | 54 | 6 | 12 |  |  |  | 
5 |  | CC1(C)C=Cc2c(cc3c4c(nn3CCO)-c3ccccc3Oc24)O1 |  | > 10 |  |  | > 100 | 100 | 28 | 12 | 4 |  |  |  | 
6 | > 500 | CC1(C)C=Cc2c(cc3c4c(nn3CCOS(C)(=O)=O)-c3ccccc3Sc24)O1 | > 100 | 15 | 45 | 44 |  |  |  |  |  |  |  | 30 | 
7 | 274 | COc1cccc2c1Oc1c3c(cc4c1c-2nn4CCO)OC(C)(C)C=C3 |  | > 10 |  |  | > 100 | > 100 | 64 | > 100 | > 100 |  |  |  | 
8 |  | CCN(CC)CCn1nc2c3c(c4c(cc31)OC(C)(C)C=C4)Oc1ccccc1-2 |  | 9.1 |  |  | 10 | 9 | 40 | 9 | 5 |  |  |  | 
9 | 71.7 | COc1cccc2c1Oc1c3c(cc4c1c-2nn4CCN1CCCC1)OC(C)(C)C=C3 |  | 10.6 |  |  | 33 | 11 | 43 | 8 | 60 |  |  |  | 
10 | 431 | CN(C)CCn1nc2c3c(c4c(cc31)OC(C)(C)C=C4)Oc1ccccc1-2 |  | 9.8 |  |  | 32 | 50 | 54 | 18 | 50 |  |  |  | 
11 | 150 | COc1cccc2c1Oc1c3c(cc4c1c-2nn4CCN(C)C)OC(C)(C)C=C3 |  | 14.6 |  |  | 50 | 48 | 51 | 9 | 17 |  |  |  | 
12 |  | CC1(C)C=Cc2c(cc3c4c(nn3CCN3CCCC3)-c3ccccc3Oc24)O1 |  | 8.3 |  |  | 27 | 12 | 42 | 9 | 30 |  |  |  | 
13 |  | CC1(C)C=Cc2c(cc3c4c(nn3CCOS(C)(=O)=O)-c3ccccc3Oc24)O1 | 53 | 31.9 | 24 | 33 | > 100 |  |  |  |  |  |  | 22 | 
14 | 273 | CCN(CC)CCn1nc2c3c(c4c(cc31)OC(C)(C)C=C4)Oc1c(OC)cccc1-2 |  | 9.9 |  |  | 33 | 11 | 41 | 9 | 30 |  |  |  | 
15 |  | COc1cccc2c1Oc1c3c(cc4c1c-2nn4CCOS(C)(=O)=O)OC(C)(C)C=C3 |  | 26.7 |  |  |  |  |  |  |  |  |  |  | 

Row | Structure (SMILES) | EC50 (Calf thymus DNA) [µM] | IC50 (MDA-MB-231 [1]) [µM] | IC50 (L1210) [µM] | IC50 (HT-29 [2]) [µM] | IC50 (HCT-116 [3]) [µM] | IC50 (A549 [4]) [µM] | IC50 (MDA-MB-231 [5]) [µM] | IC50 (HCT-116 [6]) [µM] | IC50 (HT-29 [7]) [µM] | IC50 (HRT-18 cell line [8]) [µM] | IC50 (HRT-18 cell line [9]) [µM] | IC50 (A549 [10]) [µM] | IC50 (HRT-18 cell line [11]) [µM] | IC50 (A549 [12]) [µM]
16 | COc1cc2c(c3c1c(=O)c1ccccc1n3C)C=CC(C)(C)O2 [ACRONINE] | 270 |  |  |  |  |  |  | > 100 | > 100 |  | > 100 | > 100 |  | 
17 | O=C1c2c(O)ccc(O)c2C(=O)c2c(NCCNCCO)ccc(NCCNCCO)c21 [MITOXANTRONE] | 3.4 | 1 |  |  |  |  |  |  |  |  |  |  |  | 
18 | Cc1c2ccncc2c(C)c2c1[nH]c1ccccc12 [ELLIPTECINE] | 22.2 | 2.3 |  | 15 |  |  |  |  |  |  |  |  |  | 10
